Results of several laboratories.
Protocols differ between the studies behind these lines. Converted amounts (≈) assume the structure as drawn.

With CN(C)c1ccc(O)c2c1C[C@H]1C[C@H]3[C@H](N(C)C)C(O)=C(C(N)=O)C(=O)[C@@]3(O)C(O)=C1C2=O the MIC was 2 µg/mL (≈ 4.37 µM) (Enterobacter cloacae; microbial growth, broth dilution; ATCC13047).
With C/C=C(\C)c1cc(OC(=O)c2c(O)c(C)c(O)c(Cl)c2/C(C)=C/C)c(C)c(O)c1C(=O)O the MIC was 64 µg/mL (≈ 139 µM) (Enterococcus gallinarum; microbial growth, broth dilution; GALLINARUM).
CN(C)[C@@H]1C(O)=C(C(N)=O)C(=O)[C@@]2(O)C(O)=C3C(=O)c4c(O)c(-c5ccccc5)nc(Cl)c4C[C@H]3C[C@@H]12.Cl gave an MIC of over 32 µg/mL (Enterobacter cloacae; microbial growth, broth dilution; ATCC13047).
C=CCn1c(-c2ccc([N+](=O)[O-])cc2)nc2ccccc21 has an IC50 of 32.6 µM (human Rhabdomyosarcoma cell; cell growth or viability, MTT).
CC(C)Oc1c(NC(=O)c2ccc(NC(=O)[C@H](CC(N)=O)NC(=O)c3ccc(NC(=O)c4ccc(C#N)cn4)cc3)cc2)ccc(C(=O)Nc2ccc(C(=O)O)cc2)c1O gave an MIC of over 64 µg/mL (Serratia marcescens; microbial growth; DSM30121).
The inhibition of Cc1cc(Nc2ncc(Cl)c(Nc3ccccc3S(=O)(=O)C(C)C)n2)c(OC(C)C)cc1C1CCNCC1 is reported as 90.7% (NCI-H3122; cell growth or viability, MTT; 2 µg/mL, 72 h).
For CC(=O)O[C@H]1C(=O)[C@@]2(C)[C@H]([C@H](OC(=O)c3ccccc3)[C@]3(O)C[C@H](OC(=O)[C@H](O)[C@@H](NC(=O)c4ccccc4)c4ccccc4)C(C)=C1C3(C)C)[C@]1(OC(C)=O)CO[C@@H]1C[C@@H]2O, the IC50 was 6.13 µM (human Rhabdomyosarcoma cell; cell growth or viability, MTT; 48 h).
The MIC of CN(C)[C@@H]1C(O)=C(C(N)=O)C(=O)[C@@]2(O)C(O)=C3C(=O)c4c(cnc(-c5ccccc5)c4O)C[C@H]3C[C@@H]12.Cl.Cl is reported as over 32 µg/mL (Enterobacter cloacae; microbial growth, broth dilution; ATCC13047).
C[C@@H](Oc1cc(-c2cnn(C3CCNCC3)c2)cnc1N)c1c(Cl)ccc(F)c1Cl has an inhibition of 77.5% (NCI-H3122; cell growth or viability, MTT; 1 µg/mL, 72 h).
With O=[N+]([O-])c1ccc(-c2nc3ccccc3n2Cc2ccccc2)cc1 the IC50 was 7.44 µM (human Rhabdomyosarcoma cell; cell growth or viability, MTT).
